The values that follow come from ChEMBL document CHEMBL3593158, “Dirchromones: Cytotoxic Organic Sulfur Compounds Isolated from Dirca palustris” (J Nat Prod, 2015).

In brackets after ≈: the same amount, converted by molar mass. Activity calls are given as the source filed them. The calls are words filed in the database; no cut-off is given here. Bounds are passed on as bounds.

In one test the test system is Staphylococcus aureus. Kind of test: Antibacterial activity against Staphylococcus aureus ATCC 25923 incubated for 24 hrs by microdilution method. The format is functional. The essentials:
(§1)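 Modified microdilution in nutrient broth with exponentially growing bacteria per well: E. coli at 5 × 10^3, S. aureus at 3.5 × 10^4. Increasing compound concentrations were dissolved in DMSO and diluted in broth (final DMSO 0.1% v/v). Plates incubated 24 h at 37 °C.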
A general note: Dilution methods test growth across graded concentrations, often in twofold steps.

Test [1] has as its system A549. Briefly: Cytotoxicity against human A549 cells assessed as inhibition of cell growth incubated for 48 hrs by Hoechst assay. The format is functional, cell-based. As to conditions: A549, 48 h. The method, boiled down:
(§2)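 Cells from ATCC, grown in MEM with Earle's salts, 10% fetal calf serum, vitamins, sodium pyruvate, nonessential amino acids and penicillin/streptomycin at 37 °C in humidified 5% CO2. 5 × 10^3 exponentially growing cells per well adhered for 16 h, then were exposed 48 h to increasing concentrations in medium (final DMSO 0.5% v/v). Hoechst staining read-out; IC50 is the concentration inhibiting growth by 50%.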

A short description of test [2]: Cytotoxicity against human DLD1 cells assessed as inhibition of cell growth incubated for 48 hrs by Hoechst assay. The format is functional, cell-based. As to conditions: DLD-1, 48 h. The essentials:
as §2

Test [3] in a line: Cytotoxicity against human WS1 cells assessed as inhibition of cell growth incubated for 48 hrs by Hoechst assay. The format is cell-based. To be noted: WS1, 48 h. The method, boiled down: as §2
Another test deals with Escherichia coli. Briefly: Antibacterial activity against Escherichia coli ATCC 25922 incubated for 24 hrs by microdilution method. Type of test: functional, organism-based. The method, boiled down: as §1
A further test has as its system Candida albicans. Briefly: Antifungal activity against Candida albicans incubated for 24 hrs by microdilution method. Type of test: functional, organism-based. The essentials:
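Yeast tested by modified microdilution at 2 × 10^3 C. albicans per well in Sabouraud dextrose. Compounds were dissolved in DMSO, diluted in Sabouraud dextrose and added at increasing concentrations (final DMSO 0.1% v/v). Plates incubated 24 h at 37 °C.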

In test [4] the test system is A549. Kind of test: Selectivity index, ratio of IC50 for human A549 cells to IC50 for human DLD1 cells. The format is functional.
In another test the test system is DLD-1. Kind of test: Selectivity index, ratio of IC50 for human WS1 cells to IC50 for human DLD1 cells. The format is functional.

Consider GENTAMICIN, for which, in the test on Staphylococcus aureus, the MIC90 is 0.04 µg/mL.
`C[S+]([O-])/C=C/c1cc(=O)c2cc(O)ccc2o1` (stereo not drawn) returned an MIC90 in the test with Staphylococcus aureus (ATCC 25923, 24 h) of 7.8 µg/mL (≈ 31.2 µM). The IC50 (with A549 [1]; in test [2]; in test [3]) was > 10 µM throughout. Also, the outcome with Escherichia coli and with Candida albicans was inactive.
As for `COc1ccc2c(=O)cc(/C=C/[S+](C)[O-])oc2c1` (stereo not drawn), the MIC90 with Staphylococcus aureus (ATCC 25923, 24 h) is 8.3 µg/mL (≈ 31.4 µM). The values for the half-maximal inhibitory concentration (IC50) (in the test on A549 [1]; in test [2]; in test [3]) were 10.5 µM, 1.8 µM and 9 µM, respectively. Besides, the outcome with Escherichia coli and in the test on Candida albicans was inactive. The Ratio IC50 in the test on A549 [4] amounted to 5.8; with DLD-1, 5.
On to `C[S+]([O-])/C=C/c1cc(=O)c2ccccc2o1` (stereo not drawn), for which the MIC90 with Staphylococcus aureus (ATCC 25923, 24 h) is 3.7 µg/mL (≈ 15.8 µM). Moreover, the figures for the IC50 (with A549 [1]; in test [2]; in test [3]) were 10 µM, 1 µM and 9 µM, respectively. The result in the test with Escherichia coli and in the test with Candida albicans was inactive. Further, the Ratio IC50 in the test with A549 [4] was determined as 10; in the test with DLD-1, 9.
Compound `COc1ccc2oc(/C=C/[S+](C)[O-])cc(=O)c2c1` (stereo not drawn) returned an MIC90 in the test on Staphylococcus aureus (ATCC 25923, 24 h) of 4.1 µg/mL (≈ 15.5 µM). Moreover, the values for the IC50 (in the test with A549 [1]; in test [2]; in test [3]) were 9 µM, 1.1 µM and 6 µM, respectively. In addition, the outcome with Escherichia coli and in the test with Candida albicans was inactive. Further, the Ratio IC50 was found to be 8.2 in the test with A549 [4] and 5 in the test with DLD-1.
Take `COc1cc([C@@H]2c3cc4c(cc3[C@@H](O[C@@H]3O[C@@H]5CO[C@@H](C)O[C@H]5[C@H](O)[C@H]3O)[C@H]3COC(=O)[C@H]23)OCO4)cc(OC)c1O` [ETOPOSIDE]: the IC50 in the test with A549 [1] is 0.48 µM; in test [2], 3.3 µM; in test [3], > 10 µM.
`COc1ccc2c(=O)cc(/C=C/[S+](C)[O-])oc2c1O` (stereo not drawn) gave an MIC90 with Staphylococcus aureus (ATCC 25923, 24 h) of 14 µg/mL (≈ 49.9 µM). For the same compound, the half-maximal inhibitory concentration (IC50) (with A549 [1]; in test [2]; in test [3]) was > 10 µM in each case. In addition, the outcome with Escherichia coli and with Candida albicans was inactive.
Compound `COc1cc2oc(/C=C/[S+](C)[O-])cc(=O)c2cc1OC` (stereo not drawn) had an MIC90 against Staphylococcus aureus (ATCC 25923, 24 h) of 18.4 µg/mL (≈ 62.5 µM). The 50% inhibitory concentration (IC50) is > 10 µM in the test on A549 [1], 4.2 µM in test [2] and > 10 µM in test [3]. Further, the outcome in the test with Escherichia coli and in the test on Candida albicans was inactive.
Consider `COc1ccc2c(=O)cc(/C=C/[S+](C)[O-])oc2c1OC` (stereo not drawn), for which the MIC90 in the test on Staphylococcus aureus (ATCC 25923, 24 h) came out at 18.4 µg/mL (≈ 62.5 µM). In addition, the IC50 in the test on A549 [1] was > 10 µM; in test [2], 3.3 µM; in test [3], > 10 µM. The outcome in the test on Escherichia coli and in the test on Candida albicans was inactive.
For the compound `COc1cc2oc(/C=C/[S+](C)[O-])cc(=O)c2cc1O` (stereo not drawn), the MIC90 with Staphylococcus aureus (ATCC 25923, 24 h) came to 14 µg/mL (≈ 49.9 µM). In addition, the IC50 (with A549 [1]; in test [2]; in test [3]) was > 10 µM throughout. Further, the result with Escherichia coli and in the test with Candida albicans was inactive.

Usually MIC90 stands for an inhibitory concentration at the 90% level, which refers to growth in some studies and to a panel of isolates in others. Read a low MIC90 as higher susceptibility. For orientation: IC50 means the concentration that inhibits the measured activity by half.
